The values that follow come from ChEMBL document CHEMBL3259775, “Towards the development of 5-HT₇ ligands combining serotonin-like and arylpiperazine moieties” (Eur J Med Chem, 2014).

Molecules are shown by their SMILES. Active and inactive are the calls of the source. The rule behind the calls is not given here.

The target of assay [1] is T1, 5-hydroxytryptamine receptor 7 (Homo sapiens, UniProt P34969). Put plainly: Antagonist activity at human 5-HT7 receptor expressed in CHO cells assessed as inhibition of 5-HT-stimulated cAMP accumulation by Cheng-Prusoff method. It is filed as functional, cell-based. (cAMP levels reflect the balance of adenylyl cyclase and phosphodiesterase activity.)
The target of assay [2] is T1, 5-hydroxytryptamine receptor 7. Put plainly: Displacement of [3H]5-HT from human 5-HT7 receptor expressed in HEK293 cells at 10^-7 mol/L after 30 mins by microbeta counting analysis. It is filed as cell-based. (In general: Displacement assays read how much labelled ligand stays bound in the presence of the test substance.)
Assay [3] has the same target. Put plainly: Displacement of [3H]5-HT from human 5-HT7 receptor expressed in HEK293 cells at 10^-5 mol/L after 30 mins by microbeta counting analysis. It is filed as cell-based. The essentials: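 Membranes incubated 30 min at 25 °C with 5 nmol/L [3H]5-HT in 50 mM Tris-HCl pH 7.4 containing pargyline, CaCl2 and ascorbic acid, with the test compound at a single fixed concentration. Non-specific binding with 100 µM cold 5-HT; separation by filtration; result reported as % displacement.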

Assay [4] shares this target. Briefly: Displacement of [3H]5-HT from human 5-HT7 receptor expressed in HEK293 cells after 30 mins by microbeta counting analysis. It is filed as cell-based.
Assay [5] shares this target. Put plainly: Antagonist activity at human 5-HT7 receptor expressed in CHO cells assessed as residual 5-HT-stimulated cAMP accumulation at 1 uM relative to control.
For assay [6] the target is unchanged. Put plainly: Antagonist activity at human 5-HT7 receptor expressed in CHO cells assessed as inhibition of 5-HT-stimulated cAMP accumulation. It is filed as functional, cell-based.
The target is the same in assay [7]. Briefly: Agonist activity at human 5-HT7 receptor expressed in CHO cells assessed as stimulation of cAMP accumulation up to 10^-5 M. It is filed as functional, cell-based.
Assay [8] deals with T2, 5-hydroxytryptamine receptor 2C (Homo sapiens) (UniProt P28335).
T2 sequence (whole entry): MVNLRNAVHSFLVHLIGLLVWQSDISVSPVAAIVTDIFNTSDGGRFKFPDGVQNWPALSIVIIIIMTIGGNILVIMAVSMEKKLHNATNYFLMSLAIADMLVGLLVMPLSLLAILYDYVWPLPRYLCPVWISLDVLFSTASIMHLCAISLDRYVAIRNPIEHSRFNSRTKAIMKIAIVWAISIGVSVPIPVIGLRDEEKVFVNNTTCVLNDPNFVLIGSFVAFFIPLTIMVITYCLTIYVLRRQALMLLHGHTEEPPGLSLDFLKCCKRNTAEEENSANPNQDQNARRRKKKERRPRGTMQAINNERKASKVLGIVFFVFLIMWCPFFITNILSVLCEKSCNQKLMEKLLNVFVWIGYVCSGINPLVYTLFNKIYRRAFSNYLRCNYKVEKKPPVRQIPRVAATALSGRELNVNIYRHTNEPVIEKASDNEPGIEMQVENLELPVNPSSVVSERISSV
Briefly: Binding affinity to human recombinant 5-HT2C receptor expressed in HEK293 cells at 1 uM after 30 mins by radioligand displacement assay relative to control. It is filed as cell-based.

Assay [9] deals with 5-hydroxytryptamine receptor 6 (Homo sapiens) (UniProt P50406). Briefly: Binding affinity to human recombinant 5-HT6 receptor expressed in CHO cells at 1 uM after 30 mins by radioligand displacement assay relative to control. It is filed as cell-based.
Assay [10] addresses T3, 5-hydroxytryptamine receptor 1A (Homo sapiens) (UniProt P08908).
T3 sequence (whole entry): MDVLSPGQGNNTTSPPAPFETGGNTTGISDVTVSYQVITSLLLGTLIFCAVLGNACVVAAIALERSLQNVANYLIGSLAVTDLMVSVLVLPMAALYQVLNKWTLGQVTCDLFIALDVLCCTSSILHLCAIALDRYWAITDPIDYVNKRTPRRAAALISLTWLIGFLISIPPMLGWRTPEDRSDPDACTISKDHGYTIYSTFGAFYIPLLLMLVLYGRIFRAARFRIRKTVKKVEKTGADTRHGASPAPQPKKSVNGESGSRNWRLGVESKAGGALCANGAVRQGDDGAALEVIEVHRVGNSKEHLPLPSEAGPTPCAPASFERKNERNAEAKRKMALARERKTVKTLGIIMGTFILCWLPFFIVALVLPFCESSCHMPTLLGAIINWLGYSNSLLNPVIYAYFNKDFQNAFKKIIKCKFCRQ
Put plainly: Displacement of [3H]-8-OH-DPAT from human recombinant 5-HT1A receptor expressed in HEK293 cells at 1 uM by scintillation counting analysis relative to control. It is filed as cell-based.

In assay [11] the target is 5-hydroxytryptamine receptor 1B (Homo sapiens) (UniProt P28222). Put plainly: Binding affinity to recombinant human 5-HT1B receptor expressed in CHO cells at 1 uM by radioligand displacement assay relative to control. It is filed as cell-based.
Assay [12] concerns the target 5-hydroxytryptamine receptor 1D (Rattus norvegicus) (UniProt P28565). Briefly: Binding affinity to rat recombinant 5-HT1D receptor expressed in CHO cells at 1 uM by radioligand displacement assay relative to control. It is filed as cell-based.
Assay [13] has as its target T1, 5-hydroxytryptamine receptor 7. Briefly: Binding affinity to human recombinant 5-HT7 receptor expressed in CHO cells after 30 mins by radioligand displacement assay. It is filed as cell-based. In a few lines:
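Membranes from receptor-expressing cells harvested at 80% confluence, homogenised and pelleted at 48,000 × g for 90 min, then protein-quantified by Bradford. Competition with 5 nmol/L [3H]5-HT and test compound for 30 min at 25 °C in 50 mM Tris-HCl pH 7.4 containing pargyline, 4 mmol/L CaCl2 and 0.05% ascorbic acid. Non-specific binding measured with excess cold 5-HT; bound radioligand separated by filtration. Ki derived from IC50 by Cheng-Prusoff; mean of four determinations in duplicate.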

For assay [14], the target named is 5-hydroxytryptamine receptor 4 (Homo sapiens) (UniProt Q13639). Put plainly: Binding affinity to human recombinant 5-HT4E receptor expressed in CHO cells at 1 uM after 30 mins by radioligand displacement assay relative to control. It is filed as cell-based.
For assay [15], the target named is 5-hydroxytryptamine receptor 5A (Homo sapiens) (UniProt P47898). Put plainly: Displacement of [3H]LSD from human recombinant 5-HT5A receptor expressed in HEK293 cells at 1 uM after 120 mins by scintillation counting analysis relative to control. It is filed as cell-based.
Assay [16] concerns the target 5-hydroxytryptamine receptor 2A (Homo sapiens) (UniProt P28223). Put plainly: Binding affinity to human recombinant 5-HT2A receptor expressed in HEK293 cells at 1 uM by radioligand displacement assay relative to control. It is filed as cell-based.
The target in assay [17] is T4, 5-hydroxytryptamine receptor 3A (Homo sapiens) (UniProt P46098).
T4 sequence (whole entry): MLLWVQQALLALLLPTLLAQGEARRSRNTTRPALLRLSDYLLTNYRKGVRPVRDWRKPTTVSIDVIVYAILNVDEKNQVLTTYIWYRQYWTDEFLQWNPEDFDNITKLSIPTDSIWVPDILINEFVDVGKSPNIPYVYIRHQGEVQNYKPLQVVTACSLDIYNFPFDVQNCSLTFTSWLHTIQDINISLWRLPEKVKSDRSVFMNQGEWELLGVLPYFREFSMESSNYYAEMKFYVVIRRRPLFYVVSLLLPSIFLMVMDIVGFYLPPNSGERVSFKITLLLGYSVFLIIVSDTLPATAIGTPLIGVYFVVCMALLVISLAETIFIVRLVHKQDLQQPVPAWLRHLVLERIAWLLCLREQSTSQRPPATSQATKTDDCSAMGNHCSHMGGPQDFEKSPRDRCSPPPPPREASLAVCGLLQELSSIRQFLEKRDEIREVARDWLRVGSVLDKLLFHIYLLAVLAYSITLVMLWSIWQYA
Put plainly: Binding affinity to human 5-HT3 receptor at 1 uM by radioligand displacement assay relative to control.

The target of assay [18] is 5-hydroxytryptamine receptor 2B (Homo sapiens) (UniProt P41595). Put plainly: Binding affinity to human recombinant 5-HT2B receptor expressed in CHO cells at 1 uM by radioligand displacement assay relative to control. It is filed as cell-based.

As a reminder, the Kb is the affinity of an antagonist, worked out from how it opposes an agonist. For orientation: inhibition means the change of the read-out against control, counted positive when it falls. What is called Ki is the dissociation constant of the complex between target and ligand, obtained from inhibition or displacement. Usually IC50 stands for the point on the concentration scale where inhibition reaches its midpoint.

T1 sequence (P34969 whole entry): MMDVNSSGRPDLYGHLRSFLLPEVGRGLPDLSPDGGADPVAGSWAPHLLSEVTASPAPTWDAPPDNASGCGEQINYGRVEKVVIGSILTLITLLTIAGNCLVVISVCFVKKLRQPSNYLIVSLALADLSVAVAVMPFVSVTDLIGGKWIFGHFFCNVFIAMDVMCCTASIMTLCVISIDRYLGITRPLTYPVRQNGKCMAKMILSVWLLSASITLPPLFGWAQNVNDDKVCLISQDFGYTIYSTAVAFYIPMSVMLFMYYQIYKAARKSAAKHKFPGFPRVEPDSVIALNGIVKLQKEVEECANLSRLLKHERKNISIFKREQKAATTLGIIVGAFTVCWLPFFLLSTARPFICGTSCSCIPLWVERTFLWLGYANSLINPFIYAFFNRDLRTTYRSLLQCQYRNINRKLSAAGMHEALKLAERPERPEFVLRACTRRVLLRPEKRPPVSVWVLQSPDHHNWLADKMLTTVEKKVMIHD
5-hydroxytryptamine receptor 4 (Homo sapiens), sequence (Q13639 whole entry): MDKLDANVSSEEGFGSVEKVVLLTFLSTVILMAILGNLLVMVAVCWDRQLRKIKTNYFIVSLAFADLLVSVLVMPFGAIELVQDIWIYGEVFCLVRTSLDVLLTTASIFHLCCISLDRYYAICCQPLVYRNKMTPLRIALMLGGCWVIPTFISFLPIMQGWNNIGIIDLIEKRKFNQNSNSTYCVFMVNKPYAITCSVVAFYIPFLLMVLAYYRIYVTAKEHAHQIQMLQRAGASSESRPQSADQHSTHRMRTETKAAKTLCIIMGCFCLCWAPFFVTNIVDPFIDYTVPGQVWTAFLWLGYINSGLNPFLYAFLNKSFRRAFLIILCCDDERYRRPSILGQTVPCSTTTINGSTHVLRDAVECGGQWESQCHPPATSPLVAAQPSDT
5-hydroxytryptamine receptor 1B (Homo sapiens), sequence (P28222 whole entry): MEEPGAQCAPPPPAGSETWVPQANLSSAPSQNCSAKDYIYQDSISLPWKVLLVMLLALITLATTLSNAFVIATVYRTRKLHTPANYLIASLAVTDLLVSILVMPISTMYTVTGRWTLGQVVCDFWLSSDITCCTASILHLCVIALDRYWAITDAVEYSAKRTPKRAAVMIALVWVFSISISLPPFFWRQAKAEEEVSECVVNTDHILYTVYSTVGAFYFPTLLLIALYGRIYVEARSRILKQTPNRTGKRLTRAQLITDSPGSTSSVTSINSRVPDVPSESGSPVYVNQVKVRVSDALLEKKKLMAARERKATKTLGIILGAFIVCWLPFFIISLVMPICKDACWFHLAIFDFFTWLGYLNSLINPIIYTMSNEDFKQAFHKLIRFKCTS
5-hydroxytryptamine receptor 6 (Homo sapiens), sequence (P50406 whole entry): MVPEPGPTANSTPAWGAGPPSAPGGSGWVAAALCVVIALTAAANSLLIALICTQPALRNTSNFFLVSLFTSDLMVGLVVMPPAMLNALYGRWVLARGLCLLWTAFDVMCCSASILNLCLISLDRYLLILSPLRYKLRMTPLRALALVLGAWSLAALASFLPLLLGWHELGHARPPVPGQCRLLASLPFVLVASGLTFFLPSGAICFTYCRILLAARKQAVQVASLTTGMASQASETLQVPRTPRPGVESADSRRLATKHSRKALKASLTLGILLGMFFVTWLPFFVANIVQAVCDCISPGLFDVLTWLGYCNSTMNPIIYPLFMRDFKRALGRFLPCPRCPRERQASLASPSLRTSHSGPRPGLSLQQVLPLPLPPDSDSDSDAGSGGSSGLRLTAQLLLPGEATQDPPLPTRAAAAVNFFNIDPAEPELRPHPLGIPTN
5-hydroxytryptamine receptor 1D (Rattus norvegicus), sequence (P28565 whole entry): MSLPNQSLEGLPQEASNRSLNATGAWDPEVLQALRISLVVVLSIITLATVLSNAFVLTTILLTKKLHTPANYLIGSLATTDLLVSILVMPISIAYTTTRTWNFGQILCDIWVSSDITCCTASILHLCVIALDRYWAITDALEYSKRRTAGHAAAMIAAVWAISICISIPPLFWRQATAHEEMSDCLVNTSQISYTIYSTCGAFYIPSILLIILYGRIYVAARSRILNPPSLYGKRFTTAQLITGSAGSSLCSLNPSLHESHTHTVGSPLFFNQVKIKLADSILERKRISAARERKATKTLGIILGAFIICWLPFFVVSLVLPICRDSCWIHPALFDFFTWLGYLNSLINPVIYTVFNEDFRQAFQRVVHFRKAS
5-hydroxytryptamine receptor 5A (Homo sapiens), sequence (P47898 whole entry): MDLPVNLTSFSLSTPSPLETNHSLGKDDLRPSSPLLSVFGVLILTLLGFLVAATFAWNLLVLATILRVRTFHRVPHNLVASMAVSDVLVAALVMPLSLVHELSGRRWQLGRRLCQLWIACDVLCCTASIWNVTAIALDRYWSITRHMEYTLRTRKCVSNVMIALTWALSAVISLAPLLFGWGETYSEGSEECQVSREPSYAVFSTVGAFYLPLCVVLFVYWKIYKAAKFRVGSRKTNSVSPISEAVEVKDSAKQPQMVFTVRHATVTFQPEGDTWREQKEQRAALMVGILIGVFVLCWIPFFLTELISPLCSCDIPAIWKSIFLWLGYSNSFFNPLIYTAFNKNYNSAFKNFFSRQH
5-hydroxytryptamine receptor 2B (Homo sapiens), sequence (P41595 whole entry): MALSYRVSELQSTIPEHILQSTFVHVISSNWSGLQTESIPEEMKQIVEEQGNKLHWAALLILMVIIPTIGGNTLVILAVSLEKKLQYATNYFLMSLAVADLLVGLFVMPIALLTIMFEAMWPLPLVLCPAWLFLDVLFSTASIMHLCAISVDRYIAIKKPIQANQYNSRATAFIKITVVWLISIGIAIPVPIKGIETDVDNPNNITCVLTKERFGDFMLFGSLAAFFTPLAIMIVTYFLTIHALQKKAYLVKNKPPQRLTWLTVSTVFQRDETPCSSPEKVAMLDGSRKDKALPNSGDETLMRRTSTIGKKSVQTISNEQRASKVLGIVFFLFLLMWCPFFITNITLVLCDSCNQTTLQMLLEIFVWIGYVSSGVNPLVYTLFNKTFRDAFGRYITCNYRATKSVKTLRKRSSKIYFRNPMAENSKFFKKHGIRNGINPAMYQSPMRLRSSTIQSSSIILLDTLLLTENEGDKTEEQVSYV
5-hydroxytryptamine receptor 2A (Homo sapiens), sequence (P28223 whole entry): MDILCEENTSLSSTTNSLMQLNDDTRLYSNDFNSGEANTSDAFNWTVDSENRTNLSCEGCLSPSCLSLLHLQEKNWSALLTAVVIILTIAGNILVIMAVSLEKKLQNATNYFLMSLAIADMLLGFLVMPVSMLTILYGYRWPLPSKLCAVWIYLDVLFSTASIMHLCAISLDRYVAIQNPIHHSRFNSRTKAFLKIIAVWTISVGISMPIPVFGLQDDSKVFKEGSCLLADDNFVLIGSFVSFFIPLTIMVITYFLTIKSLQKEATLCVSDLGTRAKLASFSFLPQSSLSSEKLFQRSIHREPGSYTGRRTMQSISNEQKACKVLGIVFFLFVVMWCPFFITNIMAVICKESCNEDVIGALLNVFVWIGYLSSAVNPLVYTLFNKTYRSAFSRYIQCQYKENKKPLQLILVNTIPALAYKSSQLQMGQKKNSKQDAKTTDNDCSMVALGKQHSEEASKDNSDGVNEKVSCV

As for `CN1C[C@@H](NS(=O)(=O)N(C)C)C[C@@H]2c3cccc4c3c(cn4C)C[C@H]21`, in [1], the Kb is 16 nM.

On to `Oc1ccc2[nH]cc(CCN3CCN(c4ccc(-c5ccccc5)cc4)CC3)c2c1`, for which the inhibition in assay [2] turned out to be 10%; in assay [3] it was 32%.

For the molecule `Oc1ccc2[nH]cc(CCN3CCN(C4CCCC4)CC3)c2c1`, the inhibition in assay [2] worked out at 1%.

For the molecule `CN(CCCCN1CCN(c2ccccc2)CC1)c1cccc(O)c1`, the Kb in assay [1] turned out to be 57 nM. In assay [4], this molecule showed an inhibition constant Ki of 30 nM. Further, the % serotonin response in assay [5] turned out to be 39%. Also, the IC50 in assay [6] came out at 540 nM. Also, in assay [7], the result was inactive.

`CN(C(=O)CCCCCN1CCN(c2cccc3ccccc23)CC1)c1cccc(O)c1`: the inhibition in [8] is 98%; in assay [9] it was 71%; in assay [10] it was 99%; in [11], 69%; in assay [12], 100%; in [14], 16%. Moreover, the inhibition in assay [15] is 70%; in assay [16] it was 99%; in assay [17] it was 6%; in [18] it was 101%. For the same molecule, the Ki in assay [4] and in [13] was 8.1 nM each time.

For `CN(CCCN1CCN(c2ccccc2)CC1)c1cccc(O)c1`, the inhibition in assay [8] is 42%; in assay [9], 21%; in assay [10], 101%; in [11], 9%; in assay [12] it was 18%; in assay [14], -5%. Also, the inhibition in assay [15] amounted to 49%; in [16] it was 79%; in [17], 5%; in assay [18] it was 75%. Also, the Ki in assay [4] and in [13] was 20 nM throughout. Further, in assay [5], the % serotonin response came to 49%.

In the case of `CCCCN1CCN(CCc2c[nH]c3ccc(O)cc23)CC1`, the inhibition in assay [2] was -9%.
